# Sampled rows, rich in hits. Any-hit rate of the full collection: about 3.5%.
# RGS4 block: inhibitors of human RGS4; HEK293 M3R/RGS4 inducible, Fluo-4 calcium flux; active compounds read high; triggered by carbachol at its EC20; B-score at 10 µM; 310,000 tested, 0.45% active;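 active = B-score, a plate-corrected calcium signal, over three deviations above library mean, with baseline fluorescence within five deviations of library mean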;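 also: RGS4 expression induced by doxycycline in cells with stable M3 receptor; B-score is computed from the integrated fluorescence ratio over baseline after carbachol; higher B-score means a larger calcium signal and so more RGS4 inhibition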
# Target sequence (P49798 whole entry, looked up): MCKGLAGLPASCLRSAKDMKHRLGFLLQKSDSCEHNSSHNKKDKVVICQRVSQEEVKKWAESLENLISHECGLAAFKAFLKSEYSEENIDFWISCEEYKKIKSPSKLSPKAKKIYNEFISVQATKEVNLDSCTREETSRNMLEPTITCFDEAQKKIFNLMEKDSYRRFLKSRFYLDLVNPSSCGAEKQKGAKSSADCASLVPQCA
# RGS4 pot: RGS4 potentiation or activation. HEK293 M3R/inducible RGS4, carbachol calcium flux Fluo4; active compounds read low. B-score at 10 µM. 310,000 tested, 0.92% active;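 active = B-score of the integrated calcium signal more than 4 SD below the library mean, with starting fluorescence not abnormally high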;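 also: negative B-score means reduced calcium response which marks RGS4 activation or potentiation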
#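 System: HEK293 FlpIn-TREx cells, stable M3R, doxycycline-inducible RGS4. Timing: overnight RGS4 induction, 30 min dye load 37 °C, 20 min compound RT. Also added: carbachol, ECmax concentration. Measured by: Fluo4 fluorescence kinetic imaging of calcium. Evaluation: integrated calcium ratio converted to B score.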
# MrgX1 ag: activates human MrgX1 receptor signaling; Q96LB2; 310,000 tested, 0.44% active; MrgX1-HEK293 cells, Fluo-4 calcium fluorescence, agonist mode; active compounds read high; B-score at 10 µM;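 active = calcium response B-score plate-corrected fluorescence ratio at least 3 library SD, with starting fluorescence B-score inside 5 SD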
# Target sequence (Q96LB2 whole entry, looked up): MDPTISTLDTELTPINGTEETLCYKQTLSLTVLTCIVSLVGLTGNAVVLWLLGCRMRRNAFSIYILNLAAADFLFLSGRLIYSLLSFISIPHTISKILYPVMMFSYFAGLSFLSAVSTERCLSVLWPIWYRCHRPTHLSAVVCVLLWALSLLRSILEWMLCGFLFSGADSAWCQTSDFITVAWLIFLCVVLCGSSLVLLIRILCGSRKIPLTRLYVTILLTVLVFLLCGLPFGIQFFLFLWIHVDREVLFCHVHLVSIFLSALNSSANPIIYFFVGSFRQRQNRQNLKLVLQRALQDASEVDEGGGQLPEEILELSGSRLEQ
#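 Material: MrgX1-expressing HEK293 cells; input: 15,000 cells per well; doses: test compound given as first of three sequential additions; schedule: overnight plating before 1 h dye loading; technique: Fluo-4 NW calcium-flux fluorescence, kinetic read; evaluation: baseline-normalised fluorescence change ratio, B-scored; control set: plate-wise positive and negative controls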
# MrgX1 allo act: allosterically activates human MrgX1 receptor signaling. Q96LB2. MrgX1-HEK293, Fluo-4 calcium flux, FDSS; active compounds read high. B-score at 10 µM. 310,000 tested, 0.63% active. AID 588675;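 active = plate-corrected calcium response at least 3 library SD above typical, normal starting fluorescence, not activating the receptor alone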;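 also: compound read alongside a low EC10 to EC30 dose of BAM8-22 agonist; peak minus trough fluorescence over baseline measured at the second addition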
# MrgX1 antag: blocks BAM8-22 activation of human MrgX1 receptor | MRGX1-HEK293 calcium flux, Fluo-4, BAM8-22 antagonism; active compounds read low | B-score at 10 µM | 310,000 tested, 1.3% active | Q96LB2;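 active = calcium-response B-score plate-corrected more than 3 library SD below zero, starting fluorescence within 5 deviations, no agonist response on first addition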;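 also: peak minus trough fluorescence over baseline after final BAM8-22 challenge near maximal dose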
# MrgX1 antag conf: confirmation of human MrgX1 receptor antagonists. MrgX1-HEK293, BAM8-22 calcium flux, Fluo-4; active compounds read low. AID 602420. shares compounds with MrgX1 antag. remaining BAM8-22 calcium response % of control (active compounds read low), % at 10 µM. 2,300 tested, 19% active;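 active = remaining agonist calcium response no higher than 100% minus 3 SD of agonist-only control wells, with starting fluorescence near control levels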;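 also: agonist BAM8-22 given at a near maximal EC90 to ECmax level; peak minus minimum fluorescence divided by baseline after agonist addition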
# HEK293 Ca flux: activity in parental HEK293 cells lacking MrgX1. Fluo-4 calcium fluorescence, FDSS. 4,000 tested, 2% active. shares compounds with MrgX1 antag. AID 624111. fluorescence ratio F(max-min)/F0 at 10 µM;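 active = duplicate-averaged calcium fluorescence ratio at least three times the standard deviation of buffer wells, a nonspecific response in parental cells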
# HEK293 Ca counter: activity in parental HEK293 cells without MrgX1; shares compounds with MrgX1 antag; parental HEK293 calcium flux, Fluo-4 fluorescence ratio; active compounds read high; fluorescence ratio F(max-min)/F0 at 10 µM; 4,000 tested, 0.4% active; AID 624114;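 active = calcium fluorescence ratio, averaged over duplicates, at least 3 SD of the buffer-well ratio, meaning a nonspecific response in receptor-free cells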;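 also: untransfected parental HEK293 lacking MrgX1 used as counterscreen for MrgX1 allosteric activators; fluorescence change taken during the second addition on a kinetic imager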
# HEK293 Ca cntr2: MrgX1 activator counter-screen hit in parental HEK293 cells. shares compounds with MrgX1 antag. Fluo-4 calcium fluorescence (FDSS); active compounds read high. fluorescence ratio F(max-min)/F0 at 10 µM. 4,000 tested, 8.7% active;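 active = calcium fluorescence ratio at least three times the spread of buffer wells, meaning a non-specific response in parental cells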
# Starred values were filed as active, the others as inactive; i = inactive; nt = no result given.
SMILES,RGS4 block,RGS4 pot,MrgX1 ag,MrgX1 allo act,MrgX1 antag,MrgX1 antag conf,HEK293 Ca flux,HEK293 Ca counter,HEK293 Ca cntr2
OCC[C@H]1C[C@@H](O)[C@H](O)[C@@]2(Cc3ccccc3O2)O1,nt,nt,i,i,i,nt,nt,nt,nt
CSCCC(NS(=O)(=O)c1ccccc1F)C(=O)Nc1cccc(C)n1 (configuration not stated),i,i,i,i,i,nt,nt,nt,nt
O=C(Nc1nnc(-c2ccncc2)o1)c1cccc(N2C(=O)CCC2=O)c1,i,i,i,i,i,nt,nt,nt,nt
COc1cc(OC)cc(C(=O)NCC2CCCN(C(=O)c3csc(C)n3)C2)c1 (configuration not stated),i,i,i,i,i,nt,nt,nt,nt
O=C(CCSc1ccccc1)NC1CCCCCC1,i,i,i,i,i,nt,nt,nt,nt
CCN(CC)S(=O)(=O)c1ccc(NC2c3ncccc3C(=O)N2Cc2ccccc2)cc1 (configuration not stated),i,i,i,i,-9.3*,i,i,i,i
N#CCSc1nnc(Cc2cccs2)n1C1CCCCC1,i,i,i,i,-4.7*,i,i,i,i
COc1cc2c(cc1OC)N1C(=O)CC(OCC(=O)O)C3C4CC5(CCN5C(=O)C4=O)C2C31 (configuration not stated),i,i,i,i,-6*,i,i,i,i
Cc1cc(C)cc(C(=O)NCCCN2CCOCC2)c1,i,i,i,i,i,nt,nt,nt,nt
CC1=C(C(N)=O)C(c2cccs2)NC(=O)N1 (configuration not stated),i,i,i,i,i,nt,nt,nt,nt
CN1CCN(S(=O)(=O)c2cccc(C(=O)Nc3ccc(Br)cc3Br)c2)CC1,i,i,i,i,i,nt,nt,nt,nt
O=C(NC1CC1)c1cc2c(s1)-c1ccccc1OC2,i,i,i,i,-5.2*,i,i,i,i
Cc1ccccc1C(=O)Nc1nnc(S(=O)(=O)N(C)Cc2ccco2)s1,i,i,i,i,i,nt,nt,nt,nt
N#CCSc1nnc(Cc2ccc3c(c2)OCO3)o1,i,i,i,i,-5.4*,i,i,i,i
CC(=O)Nc1cccc(C(=O)OC(C)C(=O)NC(=O)NC2CCCCC2)c1 (configuration not stated),i,i,i,i,-9.9*,i,i,i,i
O=C(NCCc1cn2ccsc2n1)c1cccs1,i,i,i,i,-6.3*,i,i,i,i
O=C(Cc1ccc(F)cc1)Nc1nnc(SCC(=O)N2CCCCC2)s1,i,i,i,i,i,nt,nt,nt,nt
NC1=NC(c2ccccc2Cl)n2c(nc3ccccc32)N1 (configuration not stated),i,i,i,i,-8.6*,i,i,i,i
O=C(NCCCNC(=O)c1cc(Cl)ccc1Cl)c1cnccn1,i,i,i,i,i,nt,nt,nt,nt
O=S(=O)(c1ccccc1)N1CCN(Cc2cccc(Cl)c2)CC1,nt,nt,i,i,-6.9*,i,i,i,i
COc1cccc(Nc2nc(NCC3CCCO3)c3ccccc3n2)c1 (configuration not stated),i,i,i,i,-6.1*,20%*,i,i,i

# Bioassay records from PubChem.
